Columns and labels:
[1] = target: T1, Tyrosine-protein phosphatase non-receptor type 5 (Homo sapiens, UniProt P54829); experiment: Inhibition of human PTPN5 expressed in Escherichia coli Rosetta 2 (DE3) using pNPP as substrate after 45 mins by spectrophotometric method
T1 sequence (P54829 whole entry): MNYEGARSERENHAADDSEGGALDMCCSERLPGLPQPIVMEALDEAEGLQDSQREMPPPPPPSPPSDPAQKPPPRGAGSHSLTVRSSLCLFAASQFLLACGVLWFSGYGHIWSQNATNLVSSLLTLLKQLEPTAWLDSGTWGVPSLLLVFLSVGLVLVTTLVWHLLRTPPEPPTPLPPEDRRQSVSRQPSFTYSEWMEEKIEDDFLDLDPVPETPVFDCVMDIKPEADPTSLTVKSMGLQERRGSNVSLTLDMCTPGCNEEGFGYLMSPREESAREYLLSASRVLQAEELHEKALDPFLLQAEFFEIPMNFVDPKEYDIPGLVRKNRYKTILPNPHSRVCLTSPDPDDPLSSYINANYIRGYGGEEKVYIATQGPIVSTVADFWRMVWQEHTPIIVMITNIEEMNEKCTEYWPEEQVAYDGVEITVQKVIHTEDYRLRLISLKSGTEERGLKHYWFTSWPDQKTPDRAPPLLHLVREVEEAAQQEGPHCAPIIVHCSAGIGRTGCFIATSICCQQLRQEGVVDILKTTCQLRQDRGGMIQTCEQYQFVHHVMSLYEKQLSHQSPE

[2] = target: T2, Tyrosine-protein phosphatase non-receptor type 1 (Homo sapiens, UniProt P18031); experiment: Inhibition of human PTPN1 expressed in Escherichia coli Rosetta 2 (DE3) using pNPP as substrate after 45 mins by spectrophotometric method
T2 sequence (P18031 whole entry): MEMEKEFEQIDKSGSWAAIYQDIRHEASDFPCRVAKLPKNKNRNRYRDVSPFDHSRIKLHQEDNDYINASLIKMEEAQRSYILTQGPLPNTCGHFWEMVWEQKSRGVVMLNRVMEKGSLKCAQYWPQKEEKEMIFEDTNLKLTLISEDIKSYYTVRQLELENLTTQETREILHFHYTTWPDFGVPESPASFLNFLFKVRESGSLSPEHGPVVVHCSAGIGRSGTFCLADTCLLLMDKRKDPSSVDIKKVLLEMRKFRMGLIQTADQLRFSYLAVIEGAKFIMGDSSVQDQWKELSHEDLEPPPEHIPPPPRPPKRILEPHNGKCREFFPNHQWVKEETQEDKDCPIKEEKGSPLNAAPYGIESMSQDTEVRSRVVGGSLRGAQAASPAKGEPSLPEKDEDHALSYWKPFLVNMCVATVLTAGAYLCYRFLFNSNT

[3] = target: T3, Tyrosine-protein phosphatase non-receptor type 2 (Homo sapiens, UniProt P17706); experiment: Inhibition of human PTPN2 expressed in Escherichia coli Rosetta 2 (DE3) using pNPP as substrate after 45 mins by spectrophotometric method
T3 sequence (P17706 whole entry): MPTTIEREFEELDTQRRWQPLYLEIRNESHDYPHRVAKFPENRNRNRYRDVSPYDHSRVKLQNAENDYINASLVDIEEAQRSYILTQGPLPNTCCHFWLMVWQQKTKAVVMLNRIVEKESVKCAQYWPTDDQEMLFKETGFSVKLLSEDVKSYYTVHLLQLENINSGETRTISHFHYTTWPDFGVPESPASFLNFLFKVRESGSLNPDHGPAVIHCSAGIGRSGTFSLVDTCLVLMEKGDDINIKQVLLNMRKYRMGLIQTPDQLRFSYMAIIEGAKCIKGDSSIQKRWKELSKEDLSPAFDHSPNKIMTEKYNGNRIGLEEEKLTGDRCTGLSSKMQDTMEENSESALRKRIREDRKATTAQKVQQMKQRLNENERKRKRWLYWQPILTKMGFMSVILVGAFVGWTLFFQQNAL

[4] = test system: Mycobacterium tuberculosis; experiment: Antitubercular activity against Mycobacterium tuberculosis H37Rv after 5 days; format: functional, organism-based; conditions: 120 h
[5] = test system: Mycobacterium tuberculosis; experiment: Antitubercular activity against Mycobacterium tuberculosis H37Rv after 5 days at 200 uM relative to control; format: functional; conditions: 120 h
In short: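 M. tuberculosis grown in liquid culture with compound at a fixed 200 μM for 5 days. Growth inhibition expressed as percent of control.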

[6] = target: T4, Phosphotyrosine protein phosphatase (Mycobacterium tuberculosis, UniProt A0A045ISB3); experiment: Inhibition of Mycobacterium tuberculosis His-tagged PtpB expressed in Escherichia coli Rosetta 2 (DE3) using pNPP as substrate after 30 mins by spectrophotometric method
T4 sequence (A0A045ISB3 whole entry): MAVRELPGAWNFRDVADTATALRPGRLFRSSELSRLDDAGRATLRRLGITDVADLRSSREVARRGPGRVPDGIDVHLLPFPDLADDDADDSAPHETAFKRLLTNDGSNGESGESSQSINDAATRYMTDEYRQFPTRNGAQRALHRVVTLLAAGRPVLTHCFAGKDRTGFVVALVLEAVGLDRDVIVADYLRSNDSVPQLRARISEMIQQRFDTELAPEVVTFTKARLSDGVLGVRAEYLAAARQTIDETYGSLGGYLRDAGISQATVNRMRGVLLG

[7] = Inhibition of refolded rhodanese (unknown origin) preincubated with Escherichia coli GroEL/GroES for 60 mins by measuring rhodanese enzyme activity followed by compound addition by Fe(SCN)3 dye based spectrometric analysis; parameters: species or system Homo sapiens
[8] = Cytotoxicity against human HEK293 cells assessed as reduction in cell viability after 48 hrs by Alamar blue assay; format: cell-based
In short: (§1)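 Alamar Blue viability read-out. Human liver (THLE-3) and kidney (HEK 293) cells incubated with compound for 48 h. Tested in dose-response to derive CC50.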

[9] = target: T5, Malate dehydrogenase, mitochondrial (Sus scrofa, UniProt P00346); experiment: Inhibition of refolded pig heart mitochondrial MDH preincubated with Escherichia coli GroEL/GroES for 45 mins using sodium mesoxalate as substrate followed by compound addition and measured after 20 to 30 mins by spectrometric analysis
T5 sequence (P00346 whole entry): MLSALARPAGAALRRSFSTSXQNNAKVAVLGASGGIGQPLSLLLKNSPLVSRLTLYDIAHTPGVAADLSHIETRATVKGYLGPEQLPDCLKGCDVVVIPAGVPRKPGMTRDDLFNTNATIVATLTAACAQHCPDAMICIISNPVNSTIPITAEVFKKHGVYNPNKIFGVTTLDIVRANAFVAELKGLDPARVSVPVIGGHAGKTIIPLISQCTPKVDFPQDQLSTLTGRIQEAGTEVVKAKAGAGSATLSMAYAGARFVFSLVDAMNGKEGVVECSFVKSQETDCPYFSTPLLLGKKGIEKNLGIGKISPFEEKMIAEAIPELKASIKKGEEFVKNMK

HSP60/HSP10 = HSP60/HSP10 (Homo sapiens, UniProt P10809); experiment: Inhibition of human HSP60 expressed in Escherichia coli Rosetta 2(DE3)/human HSP10 expressed in Escherichia coli Rosetta 2(DE3) pLysS cells assessed as reduction in HSP60/HSP10-mediated denatured pig heart mitochondrial MDH refolding by measuring MDH enzyme activity using sodium mesoxalate as substrate after 40 to 60 mins by spectrometric analysis
Chain of HSP60/HSP10 (P10809 whole entry): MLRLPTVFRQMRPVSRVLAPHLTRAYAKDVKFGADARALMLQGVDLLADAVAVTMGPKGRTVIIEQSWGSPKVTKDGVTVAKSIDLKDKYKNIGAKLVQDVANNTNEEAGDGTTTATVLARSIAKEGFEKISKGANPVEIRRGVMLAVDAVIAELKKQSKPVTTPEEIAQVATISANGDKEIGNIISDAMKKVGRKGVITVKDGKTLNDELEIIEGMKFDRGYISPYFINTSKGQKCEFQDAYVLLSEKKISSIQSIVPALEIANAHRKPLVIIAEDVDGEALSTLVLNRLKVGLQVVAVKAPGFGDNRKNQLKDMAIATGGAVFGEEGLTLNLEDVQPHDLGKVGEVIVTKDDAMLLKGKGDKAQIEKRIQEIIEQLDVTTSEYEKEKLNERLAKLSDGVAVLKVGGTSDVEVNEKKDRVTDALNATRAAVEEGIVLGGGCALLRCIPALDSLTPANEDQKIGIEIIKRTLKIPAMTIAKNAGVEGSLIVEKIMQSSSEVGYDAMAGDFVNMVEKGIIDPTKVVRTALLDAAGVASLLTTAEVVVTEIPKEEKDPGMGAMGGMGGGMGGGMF
Chain of HSP60/HSP10 (P61604 whole entry, further chain): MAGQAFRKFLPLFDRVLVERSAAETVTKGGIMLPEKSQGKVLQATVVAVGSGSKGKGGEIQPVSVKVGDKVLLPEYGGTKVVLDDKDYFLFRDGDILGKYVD

[10] = Cytotoxicity against human THLE3 cells assessed as reduction in cell viability after 48 hrs by Alamar blue assay; format: cell-based; in short: as §1

SMILES	IC50 [1] [µM]	IC50 [2] [µM]	IC50 [3] [µM]	EC50 [4] [µM]	inhibition at 200 µM [5] [%]	IC50 [6] [µM]	IC50 [7] [µM]	CC50 at 48 h [8] [µM]	IC50 [9] [µM]	IC50 (HSP60/HSP10) [µM]	CC50 at 48 h [10] [µM]
Nc1ccc(S(=O)(=O)Nc2ccc(-c3nc4cc(NS(=O)(=O)c5ccc(N)cc5)ccc4o3)cc2)cc1	41	27	32	> 200	51	16					
O=S(=O)(Nc1ccc(-c2nc3cc(NS(=O)(=O)c4cccc(F)c4)ccc3o2)cc1)c1cccc(F)c1	31	36	32	> 200	48	13					
CS(=O)(=O)Nc1ccc(-c2nc3cc(NS(C)(=O)=O)ccc3o2)cc1	> 100	> 100	> 100	> 200	62	> 100					
O=S(=O)(Nc1ccc2oc(-c3ccccc3)nc2c1)c1cccc(Cl)c1	> 100	88	51		45	> 100	> 100	70	> 63	> 100	45
COc1ccccc1S(=O)(=O)Nc1ccc(-c2nc3ccccc3o2)cc1	44	54	53		0	59	> 100	> 100	> 63	> 100	> 100
N#Cc1cccc(S(=O)(=O)Nc2ccc(-c3nc4cc(NS(=O)(=O)c5cccc(C#N)c5)ccc4o3)cc2)c1	44	37	48	> 200	65	33					
CS(=O)(=O)Nc1ccc2oc(-c3ccc(NS(=O)(=O)c4ccc(Cl)s4)cc3)nc2c1	> 100	73	> 100	104	85	46					
O=S(=O)(Nc1ccc(-c2nc3cc(NS(=O)(=O)c4ccccc4Br)ccc3o2)cc1)c1ccccc1Br	31	24	28	> 200	50	20					
O=S(=O)(Nc1ccc(-c2nc3cc(NS(=O)(=O)c4cccc5nonc45)ccc3o2)cc1)c1cccc2nonc12	40	34	58	> 200	76	8.8					
O=S(=O)(Nc1ccc2oc(-c3ccccc3)nc2c1)c1ccc(F)c(C(F)(F)F)c1	26	76	39		23	46	> 100	> 100	> 63	69	55
N#Cc1ccccc1S(=O)(=O)Nc1ccc(-c2nc3cc(NS(=O)(=O)c4ccccc4C#N)ccc3o2)cc1	47	56	69	113	85	18					
O=S(=O)(Nc1ccc2oc(-c3ccccc3)nc2c1)c1ccc(O)cc1	84	92	> 100		9	97	> 100	> 100	> 63	88	> 100
O=S(=O)(Nc1ccc2oc(-c3ccccc3)nc2c1)c1ccccc1O	68	76	> 100		18	98	> 100	33	> 63	85	32
O=S(=O)(Nc1ccc(-c2nc3cc(NS(=O)(=O)c4ccc(Cl)s4)ccc3o2)cc1)c1ccccc1	17	19	29		41	6.7					
COc1ccccc1S(=O)(=O)Nc1ccc(-c2nc3cc(NS(=O)(=O)c4ccccc4OC)ccc3o2)cc1	19	12	21		12	8.7					
CCCS(=O)(=O)Nc1ccc(-c2nc3cc(NS(=O)(=O)CCC)ccc3o2)cc1	83	> 100	> 100		13	> 100					
O=[N+]([O-])c1cc(S(=O)(=O)Nc2ccc3oc(-c4ccc(NS(=O)(=O)c5ccc(Cl)s5)cc4)nc3c2)ccc1Cl	8.4	9.4	8.9		1	4.6					
O=S(=O)(Nc1ccc2oc(-c3ccc(NS(=O)(=O)c4ccc(Cl)s4)cc3)nc2c1)c1ccc(Cl)c(C(F)(F)F)c1	11	7.6	14		0	3.8					
CS(=O)(=O)Nc1ccc2oc(-c3ccccc3)nc2c1	> 100	> 100	> 100		6	> 100	> 100	> 100	> 63	> 100	> 100
O=S(=O)(Cc1ccccc1)Nc1ccc(-c2nc3cc(NS(=O)(=O)Cc4ccccc4)ccc3o2)cc1	25	23	31		0	27					
COc1cccc(S(=O)(=O)Nc2ccc(-c3nc4cc(NS(=O)(=O)c5cccc(OC)c5)ccc4o3)cc2)c1	22	18	16		0	9.4					

Source: ChEMBL document CHEMBL4387722
